Measured values: ChEMBL document CHEMBL1125811, “Potential antitumor agents. 63. Structure-activity relationships for side-chain analogues of the colon 38 active agent 9-oxo-9H-xanthene-4-acetic acid” (J Med Chem, 1991)

Tested on: not listed separately
Assay: Relative measure of lipophilicity was determined by using 4'-(9-acridinylamino)-methanesulfonanilide as internal standard
Format: physicochemical
Details: octanol/water
In short: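 Rm determined by liquid-liquid chromatography, with AMSA as internal standard.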

Row | Compound | Rm
1 | O=C(O)COc1cccc2c(=O)c3ccccc3oc12 | 0.21
2 | CN(C)CCNC(=O)Cc1cccc2c(=O)c3ccccc3oc12 | -0.27
3 | O=C(O)C(F)c1cccc2c(=O)c3ccccc3oc12 (configuration not stated) | 0.75
4 | CCOP(=O)(O)Cc1cccc2c(=O)c3ccccc3oc12 | -0.04
5 | CN(C)CCOC(=O)Cc1cccc2c(=O)c3ccccc3oc12 | -0.24
6 | Cc1cccc2c(=O)c3cccc(C(C)C(=O)O)c3oc12 (configuration not stated) | 0.88
7 | O=C(O)Cc1cccc2c(=O)c3ccccc3oc12 | 0.64
8 | O=c1c2ccccc2oc2c(CS(=O)(=O)O)cccc12 | -0.59
9 | O=C(O)C(O)c1cccc2c(=O)c3ccccc3oc12 (configuration not stated) | 0.04
10 | COC(C(=O)O)c1cccc2c(=O)c3ccccc3oc12 (configuration not stated) | 0.49
11 | Cc1ccc2c(=O)c3cccc(CC(=O)O)c3oc2c1C [VADIMEZAN] | 0.49
12 | CC(C(=O)O)c1cccc2c(=O)c3ccccc3oc12 (configuration not stated) | 0.85
13 | O=c1c2ccccc2oc2c(CP(=O)(O)O)cccc12 | -0.48
14 | NC(C(=O)O)c1cccc2c(=O)c3ccccc3oc12 (configuration not stated) | -0.53
15 | O=C(O)CCc1cccc2c(=O)c3ccccc3oc12 | 0.7
16 | O=C(O)c1cccc2c(=O)c3ccccc3oc12 | 0.49
17 | O=C(Cc1cccc2c(=O)c3ccccc3oc12)NS(=O)(=O)c1ccccc1 | 0.51
18 | N=C(N)SCc1cccc2c(=O)c3ccccc3oc12 | -0.2

Species on record: Mus musculus
Assay: Ability to cause early haemorrhagic necrosis of colon 38 tumors in mice.
Format: functional
Set-up: concentration or dose not given beside the values
Details: not given
In short: (§1)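 Colon 38 fragments implanted s.c. in BDF1 mice and grown to 4-8 mm diameter. Single i.p. dose of sodium salt in water, escalated in 1.5-fold steps up to 750 mg/kg or the maximum nonlethal dose. Triplicate testing, groups of five mice. Tumors excised after 24 h, formalin-fixed, H&E-stained and scored histologically: ++ for 90-100% necrosis, + for 50-90%, - for consistently <50%.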

Row | Compound | Activity [%]
19 | O=C(O)COc1cccc2c(=O)c3ccccc3oc12 | <50
20 | O=C(O)C(F)c1cccc2c(=O)c3ccccc3oc12 (configuration not stated) | <50
21 | CCOP(=O)(O)Cc1cccc2c(=O)c3ccccc3oc12 | <50
22 | Cc1cccc2c(=O)c3cccc([C@H](C)C(=O)O)c3oc12 | >90
23 | Cc1cccc2c(=O)c3cccc(C(C)C(=O)O)c3oc12 (configuration not stated) | >90
24 | O=C(O)Cc1cccc2c(=O)c3ccccc3oc12 | >90
25 | O=c1c2ccccc2oc2c(CS(=O)(=O)O)cccc12 | <50
26 | COC(C(=O)O)c1cccc2c(=O)c3ccccc3oc12 (configuration not stated) | <50
27 | Cc1ccc2c(=O)c3cccc(CC(=O)O)c3oc2c1C [VADIMEZAN] | >90
28 | CC(C(=O)O)c1cccc2c(=O)c3ccccc3oc12 (configuration not stated) | >90
29 | O=c1c2ccccc2oc2c(CP(=O)(O)O)cccc12 | <50
30 | Cc1cccc2c(=O)c3cccc([C@@H](C)C(=O)O)c3oc12 | >90
31 | O=C(O)c1cccc2c(=O)c3ccccc3oc12 | <50
32 | O=C(Cc1cccc2c(=O)c3ccccc3oc12)NS(=O)(=O)c1ccccc1 | <50
33 | N=C(N)SCc1cccc2c(=O)c3ccccc3oc12 | <50

Species on record: Mus musculus
Assay: The compound was evaluated for its ability to cause early haemorrhagic necrosis of colon 38 tumors in mice; Value ranges from 50-90%
Format: functional
Details: not given
In short: as §1

Row | Compound | Activity [%]
34 | CN(C)CCNC(=O)Cc1cccc2c(=O)c3ccccc3oc12 | 90
35 | CN(C)CCOC(=O)Cc1cccc2c(=O)c3ccccc3oc12 | 90
36 | O=C(O)C(O)c1cccc2c(=O)c3ccccc3oc12 (configuration not stated) | 90
37 | NC(C(=O)O)c1cccc2c(=O)c3ccccc3oc12 (configuration not stated) | 90
38 | O=C(O)CCc1cccc2c(=O)c3ccccc3oc12 | 90

Tested on: Mus musculus
Assay: Optimal dose to achieve the level of activity cited in colon 38 tumors after intraperitoneal administration in mice.
Format: functional
Details: not given
In short: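 BDF1 mice bearing s.c. colon 38 tumors (4-8 mm) given a single i.p. dose of sodium salt in water. Full dose profile run at 1.5-fold intervals. Tumors removed at 24 h for histological necrosis scoring. Optimal dose is the minimum dose in mg/kg reaching the cited activity level.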

Row | Compound | OD [mg/kg]
39 | O=C(O)COc1cccc2c(=O)c3ccccc3oc12 | 750
40 | CN(C)CCNC(=O)Cc1cccc2c(=O)c3ccccc3oc12 | 750
41 | O=C(O)C(F)c1cccc2c(=O)c3ccccc3oc12 (configuration not stated) | 750
42 | CCOP(=O)(O)Cc1cccc2c(=O)c3ccccc3oc12 | 750
43 | CN(C)CCOC(=O)Cc1cccc2c(=O)c3ccccc3oc12 | 330
44 | Cc1cccc2c(=O)c3cccc([C@H](C)C(=O)O)c3oc12 | 65
45 | Cc1cccc2c(=O)c3cccc(C(C)C(=O)O)c3oc12 (configuration not stated) | 150
46 | O=C(O)Cc1cccc2c(=O)c3ccccc3oc12 | 220
47 | O=c1c2ccccc2oc2c(CS(=O)(=O)O)cccc12 | 330
48 | O=C(O)C(O)c1cccc2c(=O)c3ccccc3oc12 (configuration not stated) | 750
49 | COC(C(=O)O)c1cccc2c(=O)c3ccccc3oc12 (configuration not stated) | 750
50 | Cc1ccc2c(=O)c3cccc(CC(=O)O)c3oc2c1C [VADIMEZAN] | 30
51 | CC(C(=O)O)c1cccc2c(=O)c3ccccc3oc12 (configuration not stated) | 500
52 | O=c1c2ccccc2oc2c(CP(=O)(O)O)cccc12 | 750
53 | NC(C(=O)O)c1cccc2c(=O)c3ccccc3oc12 (configuration not stated) | 750
54 | O=C(O)CCc1cccc2c(=O)c3ccccc3oc12 | 500
55 | Cc1cccc2c(=O)c3cccc([C@@H](C)C(=O)O)c3oc12 | 220
56 | O=C(O)c1cccc2c(=O)c3ccccc3oc12 | 220
57 | O=C(Cc1cccc2c(=O)c3ccccc3oc12)NS(=O)(=O)c1ccccc1 | 750
58 | N=C(N)SCc1cccc2c(=O)c3ccccc3oc12 | 220

Tested on: not listed separately
Assay: Range of dose (highest nontoxic to minimum effective) over which 50-90% necrosis was achieved in mice
Set-up: unit not given here
Details: not given
In short: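 Single i.p. dose of sodium salt in water to BDF1 mice bearing s.c. colon 38 tumors. Doses escalated 1.5-fold. Tumor necrosis read histologically at 24 h. Range recorded from highest nontoxic to minimum effective dose giving 50-90% necrosis, only where activity occurred at more than one dose level.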

Row | Compound | Range
59 | Cc1cccc2c(=O)c3cccc(C(C)C(=O)O)c3oc12 (configuration not stated) | 150
60 | Cc1ccc2c(=O)c3cccc(CC(=O)O)c3oc2c1C [VADIMEZAN] | 30
61 | CC(C(=O)O)c1cccc2c(=O)c3ccccc3oc12 (configuration not stated) | 500
62 | Cc1cccc2c(=O)c3cccc([C@@H](C)C(=O)O)c3oc12 | 220
